# ChEMBL document CHEMBL1138567, “Regioselective synthesis and antimicrobial screening of novel ketocarbazolodispiropyrrolidine derivatives” (2009)
# Test system: Salmonella enterica subsp. enterica serovar Typhi str. CT18
# Assay: Antimicrobial activity against Salmonella typhi at 50 ug/ml after 24 hrs by agar diffusion method
# Assay type: functional
# Settings: read-out: IZ
# How it was run: (§1)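 Agar well diffusion: about 9 ml nutrient agar in 9 cm Petri plates, seeded with the test organism. Wells cut with a cork borer and loaded with test compound at 25–100 per ml; tetracycline as control. Plates incubated 24 h at 37 °C. Read-out is the average diameter of the inhibition zone around each well, in mm.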
row,SMILES,zone of inhibition at 50 µg/mL [mm]
1,CN1C[C@@H](c2ccccc2)[C@@]2(CCc3c([nH]c4ccccc34)C2=O)[C@]12C(=O)c1cccc3cccc2c13,14
2,CN1C[C@@H](c2ccccc2)[C@@]2(CCc3c([nH]c4ccccc34)C2=O)[C@]12C(=O)Nc1ccccc12,11
3,CN1C[C@@H](c2ccc([N+](=O)[O-])cc2)[C@@]2(CCc3c([nH]c4ccccc34)C2=O)C12C(=O)c1ccccc1C2=O,11

# Test system: Salmonella enterica subsp. enterica serovar Typhi str. CT18
# Assay: Antimicrobial activity against Salmonella typhi at 75 ug/ml after 24 hrs by agar diffusion method
# Assay type: functional
# Settings: read-out: IZ
# How it was run: as §1
row,SMILES,zone of inhibition at 75 µg/mL [mm]
1,CN1C[C@@H](c2ccccc2)[C@@]2(CCc3c([nH]c4ccccc34)C2=O)[C@]12C(=O)c1cccc3cccc2c13,20
2,CN1C[C@@H](c2ccccc2)[C@@]2(CCc3c([nH]c4ccccc34)C2=O)[C@]12C(=O)Nc1ccccc12,13
3,CN1C[C@@H](c2ccc([N+](=O)[O-])cc2)[C@@]2(CCc3c([nH]c4ccccc34)C2=O)C12C(=O)c1ccccc1C2=O,13

# Test system: Staphylococcus aureus
# Assay: Antimicrobial activity against Staphylococcus aureus at 75 ug/ml after 24 hrs by agar diffusion method
# Assay type: functional
# Settings: read-out: IZ
# How it was run: (§2)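 Agar well diffusion: petri plates (9 cm) with about 9 ml nutrient agar, seeded with the test organism. Wells cut with a cork borer and loaded with test compound at 25, 50, 75 or 100 per ml; tetracycline as control. Incubated 37 °C for 24 h; average inhibition-zone diameter around wells measured (mm).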
row,SMILES,zone of inhibition at 75 µg/mL [mm]
1,CN1C[C@@H](c2ccccc2)[C@@]2(CCc3c([nH]c4ccccc34)C2=O)[C@]12C(=O)c1cccc3cccc2c13,21
2,CN1C[C@@H](c2ccccc2)[C@@]2(CCc3c([nH]c4ccccc34)C2=O)[C@]12C(=O)Nc1ccccc12,16
3,CN1C[C@@H](c2ccc([N+](=O)[O-])cc2)[C@@]2(CCc3c([nH]c4ccccc34)C2=O)C12C(=O)c1ccccc1C2=O,18

# Test system: Salmonella enterica subsp. enterica serovar Typhi str. CT18
# Assay: Antimicrobial activity against Salmonella typhi at 25 ug/ml after 24 hrs by agar diffusion method
# Assay type: functional
# Settings: read-out: IZ
# How it was run: as §1
row,SMILES,zone of inhibition at 25 µg/mL [mm]
1,CN1C[C@@H](c2ccccc2)[C@@]2(CCc3c([nH]c4ccccc34)C2=O)[C@]12C(=O)c1cccc3cccc2c13,11
2,CN1C[C@@H](c2ccccc2)[C@@]2(CCc3c([nH]c4ccccc34)C2=O)[C@]12C(=O)Nc1ccccc12,9
3,CN1C[C@@H](c2ccc([N+](=O)[O-])cc2)[C@@]2(CCc3c([nH]c4ccccc34)C2=O)C12C(=O)c1ccccc1C2=O,9

# Test system: Proteus vulgaris
# Assay: Antimicrobial activity against Proteus vulgaris at 50 ug/ml after 24 hrs by agar diffusion method
# Assay type: functional
# Settings: read-out: IZ
# How it was run: as §2
row,SMILES,zone of inhibition at 50 µg/mL [mm]
1,CN1C[C@@H](c2ccccc2)[C@@]2(CCc3c([nH]c4ccccc34)C2=O)[C@]12C(=O)c1cccc3cccc2c13,14
2,CN1C[C@@H](c2ccccc2)[C@@]2(CCc3c([nH]c4ccccc34)C2=O)[C@]12C(=O)Nc1ccccc12,16
3,CN1C[C@@H](c2ccc([N+](=O)[O-])cc2)[C@@]2(CCc3c([nH]c4ccccc34)C2=O)C12C(=O)c1ccccc1C2=O,17

# Test system: Staphylococcus aureus
# Assay: Antimicrobial activity against Staphylococcus aureus at 50 ug/ml after 24 hrs by agar diffusion method
# Assay type: functional
# Settings: read-out: IZ
# How it was run: as §2
row,SMILES,zone of inhibition at 50 µg/mL [mm]
1,CN1C[C@@H](c2ccccc2)[C@@]2(CCc3c([nH]c4ccccc34)C2=O)[C@]12C(=O)c1cccc3cccc2c13,19
2,CN1C[C@@H](c2ccccc2)[C@@]2(CCc3c([nH]c4ccccc34)C2=O)[C@]12C(=O)Nc1ccccc12,13
3,CN1C[C@@H](c2ccc([N+](=O)[O-])cc2)[C@@]2(CCc3c([nH]c4ccccc34)C2=O)C12C(=O)c1ccccc1C2=O,14

# Test system: Proteus mirabilis
# Assay: Antimicrobial activity against Proteus mirabilis at 25 ug/ml after 24 hrs by agar diffusion method
# Assay type: functional
# Settings: read-out: IZ
# How it was run: as §2
row,SMILES,zone of inhibition at 25 µg/mL [mm]
1,CN1C[C@@H](c2ccccc2)[C@@]2(CCc3c([nH]c4ccccc34)C2=O)[C@]12C(=O)c1cccc3cccc2c13,11
2,CN1C[C@@H](c2ccccc2)[C@@]2(CCc3c([nH]c4ccccc34)C2=O)[C@]12C(=O)Nc1ccccc12,9
3,CN1C[C@@H](c2ccc([N+](=O)[O-])cc2)[C@@]2(CCc3c([nH]c4ccccc34)C2=O)C12C(=O)c1ccccc1C2=O,9

# Test system: Proteus vulgaris
# Assay: Antimicrobial activity against Proteus vulgaris at 75 ug/ml after 24 hrs by agar diffusion method
# Assay type: functional
# Settings: read-out: IZ
# How it was run: as §2
row,SMILES,zone of inhibition at 75 µg/mL [mm]
1,CN1C[C@@H](c2ccccc2)[C@@]2(CCc3c([nH]c4ccccc34)C2=O)[C@]12C(=O)c1cccc3cccc2c13,18
2,CN1C[C@@H](c2ccccc2)[C@@]2(CCc3c([nH]c4ccccc34)C2=O)[C@]12C(=O)Nc1ccccc12,20
3,CN1C[C@@H](c2ccc([N+](=O)[O-])cc2)[C@@]2(CCc3c([nH]c4ccccc34)C2=O)C12C(=O)c1ccccc1C2=O,18

# Test system: Staphylococcus aureus
# Assay: Antimicrobial activity against Staphylococcus aureus at 25 ug/ml after 24 hrs by agar diffusion method
# Assay type: functional
# Settings: read-out: IZ
# How it was run: as §2
row,SMILES,zone of inhibition at 25 µg/mL [mm]
1,CN1C[C@@H](c2ccccc2)[C@@]2(CCc3c([nH]c4ccccc34)C2=O)[C@]12C(=O)c1cccc3cccc2c13,14
2,CN1C[C@@H](c2ccccc2)[C@@]2(CCc3c([nH]c4ccccc34)C2=O)[C@]12C(=O)Nc1ccccc12,11
3,CN1C[C@@H](c2ccc([N+](=O)[O-])cc2)[C@@]2(CCc3c([nH]c4ccccc34)C2=O)C12C(=O)c1ccccc1C2=O,11

# Test system: Salmonella enterica subsp. enterica serovar Typhi str. CT18
# Assay: Antimicrobial activity against Salmonella typhi at 100 ug/ml after 24 hrs by agar diffusion method
# Assay type: functional
# Settings: read-out: IZ
# How it was run: as §1
row,SMILES,zone of inhibition at 100 µg/mL [mm]
1,CN1C[C@@H](c2ccccc2)[C@@]2(CCc3c([nH]c4ccccc34)C2=O)[C@]12C(=O)c1cccc3cccc2c13,28
2,CN1C[C@@H](c2ccccc2)[C@@]2(CCc3c([nH]c4ccccc34)C2=O)[C@]12C(=O)Nc1ccccc12,18
3,CN1C[C@@H](c2ccc([N+](=O)[O-])cc2)[C@@]2(CCc3c([nH]c4ccccc34)C2=O)C12C(=O)c1ccccc1C2=O,18

# Test system: Proteus mirabilis
# Assay: Antimicrobial activity against Proteus mirabilis at 50 ug/ml after 24 hrs by agar diffusion method
# Assay type: functional
# Settings: read-out: IZ
# How it was run: as §2
row,SMILES,zone of inhibition at 50 µg/mL [mm]
1,CN1C[C@@H](c2ccccc2)[C@@]2(CCc3c([nH]c4ccccc34)C2=O)[C@]12C(=O)c1cccc3cccc2c13,13
2,CN1C[C@@H](c2ccccc2)[C@@]2(CCc3c([nH]c4ccccc34)C2=O)[C@]12C(=O)Nc1ccccc12,12
3,CN1C[C@@H](c2ccc([N+](=O)[O-])cc2)[C@@]2(CCc3c([nH]c4ccccc34)C2=O)C12C(=O)c1ccccc1C2=O,13

# Test system: Proteus mirabilis
# Assay: Antimicrobial activity against Proteus mirabilis at 75 ug/ml after 24 hrs by agar diffusion method
# Assay type: functional
# Settings: read-out: IZ
# How it was run: as §2
row,SMILES,zone of inhibition at 75 µg/mL [mm]
1,CN1C[C@@H](c2ccccc2)[C@@]2(CCc3c([nH]c4ccccc34)C2=O)[C@]12C(=O)c1cccc3cccc2c13,22
2,CN1C[C@@H](c2ccccc2)[C@@]2(CCc3c([nH]c4ccccc34)C2=O)[C@]12C(=O)Nc1ccccc12,14
3,CN1C[C@@H](c2ccc([N+](=O)[O-])cc2)[C@@]2(CCc3c([nH]c4ccccc34)C2=O)C12C(=O)c1ccccc1C2=O,18

# Test system: Proteus mirabilis
# Assay: Antimicrobial activity against Proteus mirabilis at 100 ug/ml after 24 hrs by agar diffusion method
# Assay type: functional
# Settings: read-out: IZ
# How it was run: as §2
row,SMILES,zone of inhibition at 100 µg/mL [mm]
1,CN1C[C@@H](c2ccccc2)[C@@]2(CCc3c([nH]c4ccccc34)C2=O)[C@]12C(=O)c1cccc3cccc2c13,32
2,CN1C[C@@H](c2ccccc2)[C@@]2(CCc3c([nH]c4ccccc34)C2=O)[C@]12C(=O)Nc1ccccc12,16
3,CN1C[C@@H](c2ccc([N+](=O)[O-])cc2)[C@@]2(CCc3c([nH]c4ccccc34)C2=O)C12C(=O)c1ccccc1C2=O,21

# Test system: Proteus vulgaris
# Assay: Antimicrobial activity against Proteus vulgaris at 25 ug/ml after 24 hrs by agar diffusion method
# Assay type: functional
# Settings: read-out: IZ
# How it was run: as §2
row,SMILES,zone of inhibition at 25 µg/mL [mm]
1,CN1C[C@@H](c2ccccc2)[C@@]2(CCc3c([nH]c4ccccc34)C2=O)[C@]12C(=O)Nc1ccccc12,12
2,CN1C[C@@H](c2ccc([N+](=O)[O-])cc2)[C@@]2(CCc3c([nH]c4ccccc34)C2=O)C12C(=O)c1ccccc1C2=O,12

# Test system: Proteus vulgaris
# Assay: Antimicrobial activity against Proteus vulgaris at 100 ug/ml after 24 hrs by agar diffusion method
# Assay type: functional
# Settings: read-out: IZ
# How it was run: as §2
row,SMILES,zone of inhibition at 100 µg/mL [mm]
1,CN1C[C@@H](c2ccccc2)[C@@]2(CCc3c([nH]c4ccccc34)C2=O)[C@]12C(=O)c1cccc3cccc2c13,21
2,CN1C[C@@H](c2ccccc2)[C@@]2(CCc3c([nH]c4ccccc34)C2=O)[C@]12C(=O)Nc1ccccc12,26
3,CN1C[C@@H](c2ccc([N+](=O)[O-])cc2)[C@@]2(CCc3c([nH]c4ccccc34)C2=O)C12C(=O)c1ccccc1C2=O,18

# Test system: Staphylococcus aureus
# Assay: Antimicrobial activity against Staphylococcus aureus at 100 ug/ml after 24 hrs by agar diffusion method
# Assay type: functional
# Settings: read-out: IZ
# How it was run: as §2
row,SMILES,zone of inhibition at 100 µg/mL [mm]
1,CN1C[C@@H](c2ccccc2)[C@@]2(CCc3c([nH]c4ccccc34)C2=O)[C@]12C(=O)c1cccc3cccc2c13,26
2,CN1C[C@@H](c2ccccc2)[C@@]2(CCc3c([nH]c4ccccc34)C2=O)[C@]12C(=O)Nc1ccccc12,18
3,CN1C[C@@H](c2ccc([N+](=O)[O-])cc2)[C@@]2(CCc3c([nH]c4ccccc34)C2=O)C12C(=O)c1ccccc1C2=O,18
